Data set [1] concerns MDA-MB-231. Nature of the data set: Drug uptake in human MDA-MB-231 cells assessed as increase in fluorescently labeled cells at 10 '-5 mol/L after 30 mins by FACS analysis relative to WNleEAAYQRFL peptide. The class given is ADME, cell-based. The conditions noted are these: mda-mb-231, 0.5 h, 10 µM. An outline of the steps: (§1)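 Cells grown to 80% confluence, trypsinized, seeded at 10^6 per well for 24 h at 37 °C, then exposed to FITC-labeled peptides at 10−5 mol/L in serum-free medium for 30 min at 37 °C. Washed three times with PBS, trypsinized to strip surface-bound peptide, analyzed by flow cytometry. Untreated-cell autofluorescence set the cutoff for labeled cells. Repeated 2−3 times.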
In general terms: Flow cytometry measures light scatter and fluorescence of single cells or particles in a stream.

Data set [2] relates to Liver. The data set is described as follows: Proteolytic stability in CD1 mouse liver homogenate up to 48 hrs by RP-HPLC analysis. It is filed as ADME, tissue-based. To be noted: tissue homogenate. An outline of the steps:
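Homogenate prepared from male CD-1 mouse liver in ice-cold HEPES pH 7.4, centrifuged, and its protein set by BCA. Peptide stock (1 mM in 5% ACN/water) diluted into homogenate plus RPMI pH 7.4 (2.94 mg protein total), shaken at 37 °C up to 48 h. Timed aliquots analyzed by RP-HPLC.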

The test system of data set [3] is MDA-MB-435. The data set is described as follows: Drug uptake in human MDA-MB-435 cells assessed as internalization at 10 '-5 mol/L after 30 mins by fluorescence microscopy. The class given is ADME, cell-based. The conditions noted are these: mda-mb-435, 0.5 h, 10 µM. The procedure, abridged: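 MDA-MB-435 cells (50 000) grown on coverslips for 24 h at 37 °C, then given FITC-labeled peptide at 10−5 mol/L in serum-free medium for 30 min at 37 °C. Washed, fixed on ice with 2% formaldehyde for 20 min, nuclei stained with DAPI. Imaged by fluorescence microscopy at 20×; internalization confirmed by confocal optical sectioning, 40× oil lens, 1.64 μm steps.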

Another data set is filed under the species Homo sapiens. The data set is described as follows: Binding affinity to human MDA-MB-435 cell membrane at 10 '-5 mol/L after 30 mins by fluorescence microscopy. The procedure, abridged: (§2)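 MDA-MB-435 or HUVEC cells (50,000) grown on coverslips for 24 h at 37 °C, then exposed to FITC-labelled peptide at 10−5 mol/L in serum-free medium for 30 min at 37 °C. Cells washed, fixed on ice in 2% formaldehyde for 20 min, nuclei stained with DAPI. Imaged by fluorescence microscopy (20×); the same samples were taken to confocal optical sectioning (40× oil) to confirm internalization.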

For data set [4], the system named is MCF7. The data set is described as follows: Drug uptake in human MCF7 cells assessed as increase in fluorescently labeled cells at 10 '-5 mol/L after 30 mins by FACS analysis relative to WNleEAAYQRFL peptide. It is filed as ADME, cell-based. To be noted: mcf7, 0.5 h, 10 µM. An outline of the steps:
as §1

Data set [5] deals with MDA-MB-435. Nature of the data set: Drug uptake in human MDA-MB-435 cells assessed as increase in fluorescently labeled cells at 10 '-5 mol/L after 30 mins by FACS analysis relative to WNleEAAYQRFL peptide. To be noted: mda-mb-435, 0.5 h, 10 µM. It is filed as ADME, cell-based. An outline of the steps:
as §1

The next data set deals with MCF-10A. The data set is described as follows: Drug uptake by human MCF10A cells assessed as increase in fluorescently labeled cells after 30 mins by FACS analysis relative to untreated control. It is filed as ADME, cell-based. To be noted: 0.5 h. The procedure, abridged:
as §1

Data set [6] relates to HUVEC. Nature of the data set: Drug uptake in human HUVEC cells at 10 '-5 mol/L after 30 mins by confocal microscopy. The class given is ADME, cell-based. The conditions noted are these: 0.5 h, 10 µM. An outline of the steps: as §2
Data set [7] deals with HUVEC. The data set is described as follows: Drug uptake in human HUVEC cells assessed as increase in fluorescently labeled cells after 30 mins by FACS analysis relative to untreated control. The class given is ADME, cell-based. The conditions noted are these: 0.5 h. An outline of the steps: as §1
Data set [8] concerns Serum. Nature of the data set: Proteolytic stability in human serum assessed as compound degradation from 0.5 to 24 hrs by RP-HPLC analysis. The class given is ADME, cell-free. An outline of the steps: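 25% human serum in RPMI, equilibrated at 37 °C, with peptide added from a 1 mM aqueous stock. Aliquots taken at 0, 0.5, 1, 5 and 24 h, proteins precipitated with methanol at 4 °C and spun down. Supernatant run on C18 RP-HPLC with a 12−100% IPA/water gradient, detection at 214 nm. Peaks quantified by area; identity checked by MALDI-TOF.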

Data set [9] deals with MDA-MB-435. Nature of the data set: Drug uptake in human MDA-MB-435 cells at 10 '-5 mol/L after 30 mins by confocal microscopy. To be noted: mda-mb-435, 0.5 h, 10 µM. It is filed as ADME, cell-based. The procedure, abridged:
as §2

Data set [10] can be described thus: Cytotoxicity against human MDA-MB-435 cells assessed as cell viability up to 100 uM by MTT assay. It is filed as cell-based. To be noted: read-out: Activity. The procedure, abridged: (§3)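 MDA-MB-435 cells seeded at 1 × 10^4 cells/well in serum-free RPMI with antibiotics, 37 °C, 5% CO2; after 24 h, peptides (1−100 μM, made up in sterile water) added for 48 h; doxorubicin positive control, untreated negative control. MTT (5 mg/mL medium) 3.5 h, formazan dissolved in DMSO, A570 with 650 nm reference. Viability = absorbance treated/untreated; triplicate, mean.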
(Formazan colour is commonly taken as a measure of viable cells.)

In data set [11] the test system is MCF7. The data set is described as follows: Drug uptake in human MCF7 cells assessed as increase in fluorescently labeled cells at 10 '-5 mol/L after 30 mins by FACS analysis relative to untreated control. It is filed as ADME, cell-based. To be noted: mcf7, 0.5 h, 10 µM. The procedure, abridged: (§4)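 Cells grown to 80% confluence, trypsinized, seeded at 10^6 per well and cultured 24 h. They were then exposed to FITC-peptide at 10−5 mol/L in serum-free medium for 30 min at 37 °C, washed, and trypsinized to strip surface-bound peptide. Read by flow cytometry as percent cells above the autofluorescence cutoff of untreated cells. Repeated 2−3 times.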

Data set [12] has as its system MDA-MB-435. Nature of the data set: Drug uptake in human MDA-MB-435 cells assessed as increase in fluorescently labeled cells at 10 '-5 mol/L after 30 mins by FACS analysis relative to untreated control. The class given is ADME, cell-based. The conditions noted are these: mda-mb-435, 0.5 h, 10 µM. An outline of the steps: as §4
For data set [13], the system named is MDA-MB-435. The data set is described as follows: Binding affinity to human MDA-MB-435 cells assessed as decrease in fluorescence after 30 mins by FACS analysis in the presence of unlabelled compound. It is filed as functional, cell-based. The procedure, abridged:
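Competition assay by flow cytometry in MDA-MB-435 cells. FITC-labelled peptide at 10−5 mol/L was co-incubated with a 50-fold excess of the same unlabelled peptide for 30 min at 37 °C. Cells washed with ice-cold PBS, then FACS as in the uptake assay. Repeated 2−3 times.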

For data set [14], the system named is MDA-MB-231. The data set is described as follows: Drug uptake in human MDA-MB-231 cells assessed as increase in fluorescently labeled cells at 10 '-5 mol/L after 30 mins by FACS analysis relative to untreated control. The class given is ADME, cell-based. The conditions noted are these: mda-mb-231, 0.5 h, 10 µM. An outline of the steps:
as §4

Data set [15] deals with MDA-MB-435. The data set is described as follows: Growth inhibition of human MDA-MB-435 cells at 15 uM by MTT assay. It is filed as functional, cell-based. The procedure, abridged:
as §3

Data set [16] concerns MDA-MB-435. Nature of the data set: Binding affinity to human MDA-MB-435 cells by CyQuant GR fluorescent dye-based assay. The class given is functional, cell-based.
Data set [17] concerns Liver. Nature of the data set: Proteolytic stability in CD1 mouse liver homogenate after 15 mins by RP-HPLC analysis. To be noted: tissue homogenate, 0.25 h. The class given is ADME, tissue-based. The procedure, abridged: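 Liver homogenate from male CD-1 mice, made in ice-cold HEPES pH 7.4 and centrifuged; supernatant adjusted to 14.7 mg/mL protein. Peptide added from a 1 mM stock in 5% ACN/water (100 μL) to 200 μL homogenate plus 700 μL RPMI, pH 7.4 (2.94 mg protein). Incubated at 37 °C with shaking, sampled at intervals, and analysed by RP-HPLC.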

Data set [18] has as its system Serum. Nature of the data set: Proteolytic stability in human serum assessed as compound degradation after 30 mins by RP-HPLC analysis. It is filed as ADME, cell-free. The conditions noted are these: 0.5 h. An outline of the steps:
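Final mix of 25% human serum in RPMI, equilibrated at 37 °C for 15 min. Peptide added from a 1 mM water stock (100 μL into 1 mL total). Aliquots taken at 0, 0.5, 1, 5 and 24 h and quenched in methanol; serum proteins pelleted. Supernatant analysed by RP-HPLC (12–100% IPA/water, 214 nm); peaks integrated, with fragments identified by MALDI-TOF.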

A word on the Kd: it is a measure of binding affinity in units of concentration. A high value points to weaker binding.

Calls of active or inactive are those of the source. Peptide text beside a SMILES is read from it.

On to `CCCC[C@H](NC(=O)C[C@H](N)C(=O)NCc1cccc2ccccc12)C(=O)N[C@@H](CCC(=O)O)C(=O)N[C@@H](CC(=O)N[C@@H](C)C(=O)N[C@@H](Cc1ccc(O)cc1)C(=O)N[C@@H](CCC(N)=O)C(=O)N[C@@H](CC(=O)N[C@@H](Cc1ccccc1)C(=O)N[C@@H](CC(C)C)C(=O)O)C(=O)NCCCCN)C(=O)NC`, for which the “fold change (FC)” value with MDA-MB-231 [1], with MCF7 [4] and in the data set with MDA-MB-435 [5] was 3 each time. Moreover, the Stability result in the data set on Liver [2] and with Serum [8] was “Stable” each time. Moreover, the Drug uptake entry in the data set with MDA-MB-435 [3] is recorded as “Active”; with MCF-10A, 50%; in the data set with HUVEC [6] it was “Not Active”; in the data set on HUVEC [7], 30%; in the data set on MDA-MB-435 [9], “Active”. Also, the result in the data set filed under Homo sapiens was Active. Moreover, in data set [10], the viability was over 98%.
Regarding `CCCC[C@@H](NC(=O)[C@@H](N)Cc1c[nH]c2ccccc12)C(=O)N[C@@H](CCC(=O)O)C(=O)N[C@@H](C)C(=O)N[C@@H](C)C(=O)N[C@@H](Cc1ccc(O)cc1)C(=O)N[C@@H](CCC(N)=O)C(=O)N[C@H](CCCNC(=N)N)C(=O)N[C@@H](Cc1ccccc1)C(=O)N[C@@H](CC(C)C)C(=O)O` (HELM PEPTIDE1{W.[CCCC[C@@H](N[*:1])C(=O)[*:2]].E.A.A.Y.Q.[dR].F.L}$$$$V2.0), the Drug uptake is 68% with MCF7 [11]; 35% with MDA-MB-435 [12]; 36% in the data set on MCF-10A; “Not Active” with HUVEC [6]; 45% in the data set with MDA-MB-231 [14]; 12% in the data set on HUVEC [7]. For the same compound, the Drug uptake result in the data set with MDA-MB-435 [9] is recorded as “Active”. The “fold change (FC)” value with MDA-MB-231 [1], in the data set on MCF7 [4] and in the data set on MDA-MB-435 [5] was 3.5 in each case. Also, the outcome in the data set with MDA-MB-435 [13] was inactive. The Stability entry in the data set on Liver [2] and with Serum [8] was “Stable” throughout. Also, the outcome in the data set filed under Homo sapiens was Active. In [10], the viability was over 98%.
Consider H-WEEAAYQRFL-OH, for which the Drug uptake in the data set on MCF7 [11] is reported as 60%; with MDA-MB-435 [12], 14%; with MDA-MB-231 [14] it was 33%.
Take `CCCC[C@H](NC(=O)C[C@H](N)C(=O)NCc1cccc2ccccc12)C(=O)N[C@@H](CCC(=O)O)C(=O)N[C@@H](C)C(=O)N[C@@H](CC(=O)N[C@@H](Cc1ccc(O)cc1)C(=O)N[C@@H](CCC(N)=O)C(=O)N[C@@H](CC(=O)N[C@@H](Cc1ccccc1)C(=O)N[C@@H](CC(C)C)C(=O)O)C(=O)NCCCCN)C(=O)NC`: the “fold change (FC)” value with MDA-MB-231 [1], in the data set on MCF7 [4] and in the data set with MDA-MB-435 [5] was 3 throughout. Also, the Stability entry in the data set on Liver [2] and with Serum [8] was “Stable” in each case. Moreover, the values for the Drug uptake in the data set with MCF-10A and in the data set on HUVEC [7] were 55% and 35%, respectively. In addition, the viability in data set [10] is over 98%.
In the case of `COc1cccc2c1C(=O)c1c(O)c3c(c(O)c1C2=O)C[C@@](O)(C(=O)CO)C[C@@H]3O[C@H]1C[C@H](N)[C@H](O)[C@H](C)O1`, in the data set on MDA-MB-435 [15], the “growth inhibition (GI)” value is “Active”.
In the case of `CCCC[C@H](NC(=O)[C@@H](N)Cc1c[nH]c2ccccc12)C(=O)N[C@@H](CCC(=O)O)C(=O)N[C@@H](C)C(=O)N[C@@H](C)C(=O)N[C@@H](Cc1ccc(O)cc1)C(=O)N[C@@H](CCC(N)=O)C(=O)N[C@@H](CCCNC(=N)N)C(=O)N[C@@H](Cc1ccccc1)C(=O)N[C@@H](CC(C)C)C(=O)O` (HELM PEPTIDE1{W.[Nle].E.A.A.Y.Q.R.F.L}$$$$V2.0), the Drug uptake in the data set with MCF7 [11] is recorded as 22%; with MDA-MB-435 [12], 10%; with MDA-MB-231 [14] it was 16%. This compound came in with a Kd in the data set on MDA-MB-435 [16] of 42 µM. Besides, the Stability result in the data set on Liver [17] and in the data set on Serum [18] was “Unstable” each time.

The values above are taken from ChEMBL document CHEMBL1914448, “Proteolytically stable cancer targeting peptides with high affinity for breast cancer cells” (J Med Chem, 2011).
